Among the data in ChEMBL document CHEMBL2176984, “Target Selectivity of FimH Antagonists” (J Med Chem, 2012) are inhibition and IC50 values, retold here.

The source made the active and inactive calls. The rule behind the calls is not given here.

Broadly, the IC50 is the concentration that gives 50% inhibition. A lower IC50 goes with greater potency.

The test system of assay [1] is Escherichia coli. Description: Displacement of biotinylated-TM PAA from Escherichia coli FimH expressed in Escherichia coli HM125 at 1 mM after 3 hrs by colorimetry. In short, it runs like this:
(§1)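 Proteins were coated overnight at 4 °C in 20 mM HEPES pH 7.4, 150 mM NaCl and 10 mM CaCl2, then blocked with 3% BSA for 2 h at 4 °C. FimH was a CRD-thrombin-6His construct expressed in E. coli HM125; DC-SIGN and DC-SIGNR were CRD-Fc chimeras made in stably transfected CHO-K1. Compound at 1 mM final was co-added with streptavidin-HRP-coupled TM-PAA, incubated 3 h at 25 °C and 350 rpm, then read by ABTS OD 415 nm. No-antagonist signal was set to 100% and no-polymer background to 0%.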

The nature of assay [2]: Displacement of biotinylated-TM PAA from Escherichia coli FimH expressed in Escherichia coli HM125 after 3 hrs by colorimetry.
Assay [3] has as its target Mannose-binding protein C (Homo sapiens) (UniProt P11226). The assay is described as follows: Displacement of biotinylated-TM PAA from human MBP at 1 mM after 3 hrs by colorimetry. Summed up:
as §1

The target in assay [4] is T1, Pulmonary surfactant-associated protein D (Homo sapiens) (UniProt P35247).
T1 sequence (whole entry): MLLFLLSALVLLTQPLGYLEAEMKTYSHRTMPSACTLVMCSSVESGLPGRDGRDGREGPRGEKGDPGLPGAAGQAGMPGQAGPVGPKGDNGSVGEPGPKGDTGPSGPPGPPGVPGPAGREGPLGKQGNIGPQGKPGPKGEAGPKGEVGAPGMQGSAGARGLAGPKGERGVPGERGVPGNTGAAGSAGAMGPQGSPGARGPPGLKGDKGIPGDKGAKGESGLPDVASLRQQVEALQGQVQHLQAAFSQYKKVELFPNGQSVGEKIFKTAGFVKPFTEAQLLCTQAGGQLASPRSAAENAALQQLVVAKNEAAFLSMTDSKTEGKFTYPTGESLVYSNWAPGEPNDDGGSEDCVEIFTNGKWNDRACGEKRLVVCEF
Description: Displacement of biotinylated-TM PAA from human SP-D at 1 mM after 3 hrs by colorimetry. Summed up:
as §1

The target of assay [5] is T2, C-type lectin domain family 4 member M (Homo sapiens) (UniProt Q9H2X3).
T2 sequence (whole entry): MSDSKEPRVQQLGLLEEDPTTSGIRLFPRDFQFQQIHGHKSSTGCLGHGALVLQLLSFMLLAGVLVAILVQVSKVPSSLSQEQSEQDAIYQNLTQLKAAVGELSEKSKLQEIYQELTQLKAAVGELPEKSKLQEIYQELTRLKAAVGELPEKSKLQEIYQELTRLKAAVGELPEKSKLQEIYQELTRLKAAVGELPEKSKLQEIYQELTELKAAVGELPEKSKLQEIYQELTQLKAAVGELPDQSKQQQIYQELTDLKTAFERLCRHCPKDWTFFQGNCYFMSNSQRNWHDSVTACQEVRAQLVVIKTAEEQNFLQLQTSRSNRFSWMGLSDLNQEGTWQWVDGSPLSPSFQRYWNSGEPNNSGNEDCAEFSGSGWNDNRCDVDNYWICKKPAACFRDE
The assay is described as follows: Displacement of biotinylated-TM PAA from human DC-SIGNR at 1 mM after 3 hrs by colorimetry. In short, it runs like this:
as §1

Assay [6] has as its target T3, Macrophage mannose receptor 1 (Homo sapiens, UniProt P22897).
T3 sequence (P22897 whole entry): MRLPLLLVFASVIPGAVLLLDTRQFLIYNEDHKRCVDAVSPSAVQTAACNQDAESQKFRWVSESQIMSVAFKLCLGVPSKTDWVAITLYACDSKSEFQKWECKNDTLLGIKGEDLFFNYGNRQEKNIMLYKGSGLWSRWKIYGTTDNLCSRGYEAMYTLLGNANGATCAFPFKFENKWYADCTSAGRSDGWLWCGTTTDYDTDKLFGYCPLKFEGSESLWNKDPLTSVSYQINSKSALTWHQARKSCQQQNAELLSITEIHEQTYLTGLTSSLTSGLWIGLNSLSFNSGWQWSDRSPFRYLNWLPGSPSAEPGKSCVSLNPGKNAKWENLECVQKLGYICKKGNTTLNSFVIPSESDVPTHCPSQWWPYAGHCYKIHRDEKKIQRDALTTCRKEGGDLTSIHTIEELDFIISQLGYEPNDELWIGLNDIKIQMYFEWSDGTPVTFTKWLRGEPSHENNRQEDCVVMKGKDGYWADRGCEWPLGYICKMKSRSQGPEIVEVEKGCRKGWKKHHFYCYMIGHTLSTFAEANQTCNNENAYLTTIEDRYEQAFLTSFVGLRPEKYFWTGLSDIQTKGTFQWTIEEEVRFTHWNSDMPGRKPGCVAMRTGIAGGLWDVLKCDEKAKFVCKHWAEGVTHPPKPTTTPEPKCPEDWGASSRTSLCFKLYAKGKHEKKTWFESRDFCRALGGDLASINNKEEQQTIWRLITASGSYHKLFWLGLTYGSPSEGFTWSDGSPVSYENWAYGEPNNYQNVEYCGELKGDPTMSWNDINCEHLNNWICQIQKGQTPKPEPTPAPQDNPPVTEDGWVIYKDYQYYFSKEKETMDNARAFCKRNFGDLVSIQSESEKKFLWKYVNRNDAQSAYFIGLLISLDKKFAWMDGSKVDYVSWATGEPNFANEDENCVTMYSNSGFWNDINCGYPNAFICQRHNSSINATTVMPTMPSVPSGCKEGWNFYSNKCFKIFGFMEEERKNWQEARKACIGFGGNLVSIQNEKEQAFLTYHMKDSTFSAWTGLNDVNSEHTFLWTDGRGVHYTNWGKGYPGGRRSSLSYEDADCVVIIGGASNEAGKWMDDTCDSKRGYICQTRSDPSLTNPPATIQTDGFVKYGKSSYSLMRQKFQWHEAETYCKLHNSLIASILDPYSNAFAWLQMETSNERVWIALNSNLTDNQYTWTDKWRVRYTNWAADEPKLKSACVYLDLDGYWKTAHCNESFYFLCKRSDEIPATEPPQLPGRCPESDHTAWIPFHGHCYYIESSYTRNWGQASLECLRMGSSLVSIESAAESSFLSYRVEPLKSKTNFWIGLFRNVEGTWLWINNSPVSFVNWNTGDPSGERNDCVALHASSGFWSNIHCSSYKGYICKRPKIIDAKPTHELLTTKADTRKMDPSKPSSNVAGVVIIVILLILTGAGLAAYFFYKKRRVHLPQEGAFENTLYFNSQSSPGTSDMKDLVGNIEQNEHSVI
Description: Displacement of biotinylated-TM PAA from human MMR after 3 hrs by colorimetry.

The target of assay [7] is C-type lectin domain family 4 member K (Homo sapiens, UniProt Q9UJ71). The assay is described as follows: Displacement of biotinylated-TM PAA from human langerin after 3 hrs by colorimetry.
Chain of C-type lectin domain family 4 member K (Q9UJ71 whole entry, the tested form may be a part): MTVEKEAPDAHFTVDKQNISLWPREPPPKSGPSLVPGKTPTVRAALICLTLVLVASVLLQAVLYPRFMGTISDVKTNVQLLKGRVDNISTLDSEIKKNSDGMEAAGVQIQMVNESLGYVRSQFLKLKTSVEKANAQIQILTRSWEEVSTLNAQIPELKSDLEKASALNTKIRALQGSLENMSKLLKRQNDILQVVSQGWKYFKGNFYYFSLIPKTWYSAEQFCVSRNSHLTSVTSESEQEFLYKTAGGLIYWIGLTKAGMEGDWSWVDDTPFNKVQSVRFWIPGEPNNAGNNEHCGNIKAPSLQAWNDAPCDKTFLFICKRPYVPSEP

Chain of Mannose-binding protein C (Homo sapiens) (P11226 whole entry): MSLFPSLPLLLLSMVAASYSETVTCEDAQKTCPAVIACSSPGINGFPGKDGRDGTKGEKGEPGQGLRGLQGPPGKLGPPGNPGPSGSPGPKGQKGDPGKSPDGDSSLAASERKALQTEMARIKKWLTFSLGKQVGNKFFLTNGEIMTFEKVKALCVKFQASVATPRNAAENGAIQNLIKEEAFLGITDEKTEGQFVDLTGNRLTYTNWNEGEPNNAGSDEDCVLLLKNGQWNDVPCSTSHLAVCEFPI

Regarding `O=C(O)c1ccc(-c2ccc(O[C@H]3O[C@H](CO)[C@@H](O)[C@H](O)[C@@H]3O)cc2)cc1`, in assay [1], the inhibition result was “Active”. The IC50 in assay [2] turned out to be 17 nM. Also, the inhibition result in assay [3], in assay [4] and in assay [5] was “inactive” in each case.

`O=C(O)c1ccc2c(ccn2-c2ccc(O[C@H]3O[C@H](CO)[C@@H](O)[C@H](O)[C@@H]3O)c(Cl)c2)c1`: in assay [1], the inhibition result is “Active”. The figures for the IC50 in assay [2] and in assay [6] were 20 nM and 1 mM, respectively. Besides, the inhibition result in assay [3], in assay [4] and in assay [5] was “inactive” each time.

Take `CCCCCCCO[C@H]1O[C@H](CO)[C@@H](O)[C@H](O)[C@@H]1O`: the inhibition entry in assay [1] is “Active”. The molecule also had an IC50 in assay [2] of 65 nM. Moreover, the inhibition result in assay [3], in assay [4] and in assay [5] was “inactive” throughout.

As for `CN1CCN(c2c(Nc3ccc(O[C@H]4O[C@H](CO)[C@@H](O)[C@H](O)[C@@H]4O)c(Cl)c3)c(=O)c2=O)CC1`, the inhibition entry in assay [1] was “Active”. Besides, in assay [2], the IC50 amounted to 31 nM. In addition, the inhibition entry in assay [3], in assay [4] and in assay [5] was “inactive” throughout.

`O=C(O)c1ccc(-c2ccc(O[C@H]3O[C@H](CO)[C@@H](O)[C@H](O)[C@@H]3O)c(Cl)c2)cc1`: the inhibition entry in assay [1] was “Active”. The inhibition result in assay [3], in assay [4] and in assay [5] was “inactive” in each case. Besides, the concentration for half-maximal inhibition (IC50) in assay [6] and in assay [7] was 1 mM in each case.
